Screens deposited in PubChem by several laboratories.
In the library only some 4.7% were active in any assay of this set; here they are far more common.
MPTP inh: inhibitors of mitochondrial permeability transition pore; inhibition, % at 10 µM; isolated mouse mitochondria, Ca2+ swelling absorbance, 30 min; 360,000 compounds, 1.4% hits; AID 602449;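 active means inhibition of 50% or more, scaled per plate between neutral and stimulator controls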;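 further: 0% = DMSO wells given calcium and 100% = 1 mM EGTA wells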
ADAM17 inh: ADAM17 inhibition, QFRET primary screen | recombinant ADAM17, EDANS/DABCYL FRET peptide cleavage | inhibition, % at 6.95 µM | P78536 | AID 720648 | 370,000 compounds, 0.83% hits;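 active means inhibition above the mean of compounds lying between control limits plus 3 SD, set per campaign, cut at about 8.5% in these data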;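 further: 0% = DMSO-only wells as the low control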
SKN-1 block: inhibitors of C. elegans SKN-1; C. elegans VP596 Pgst-4::GFP/RFP ratio, acrylamide-induced, 24 h; inhibition, % at 21.8 µM; 360,000 compounds, 0.49% hits;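 active means interference check ratio from 0.5 to 1.5 plus GFP to RFP signal ratio inhibition reaching or exceeding a fixed threshold, cut at about 30% in these data, passing the limit was not always enough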
MT1-MMP act inh: inhibitors of human MT1-MMP activation; P50281; HT1080 RFP-PRO-GFP cells, GFP/RFP ratio fluorescence, overnight; percent of plate control window, DMSO zero; GFP/RFP ratio change, % at 20 µM; 360,000 compounds, 0.061% hits;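 active means GFP/RFP ratio change of at least 30% with cell ATP level not reduced by more than half and red fluorescence within 50% of control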
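Assay system: HT1080 cells carrying an RFP-PRO-GFP reporter | Dosing: Single dose of 20 µM compound, 1% DMSO final | Incubation: Cells overnight before dosing, compound overnight, 37 °C, 5% CO2 | Evaluation: GFP/RFP fluorescence ratio | Control set: DMSO and RFP-L50D-GFP cell wells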
ADAM10 inh: inhibitors of human ADAM10 | recombinant ADAM10, EDANS/DABCYL FRET peptide cleavage, 3 h | inhibition, % at 7 µM | 370,000 compounds, 0.62% hits;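 active means inhibition above a per-campaign cutoff equal to the mean of compounds falling between control-based bounds plus 3 SD, cut at about 20% in these data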;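 further: 0% = DMSO wells while the 100% control is not disclosed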
Target sequence (O14672 214-748 limits assumed): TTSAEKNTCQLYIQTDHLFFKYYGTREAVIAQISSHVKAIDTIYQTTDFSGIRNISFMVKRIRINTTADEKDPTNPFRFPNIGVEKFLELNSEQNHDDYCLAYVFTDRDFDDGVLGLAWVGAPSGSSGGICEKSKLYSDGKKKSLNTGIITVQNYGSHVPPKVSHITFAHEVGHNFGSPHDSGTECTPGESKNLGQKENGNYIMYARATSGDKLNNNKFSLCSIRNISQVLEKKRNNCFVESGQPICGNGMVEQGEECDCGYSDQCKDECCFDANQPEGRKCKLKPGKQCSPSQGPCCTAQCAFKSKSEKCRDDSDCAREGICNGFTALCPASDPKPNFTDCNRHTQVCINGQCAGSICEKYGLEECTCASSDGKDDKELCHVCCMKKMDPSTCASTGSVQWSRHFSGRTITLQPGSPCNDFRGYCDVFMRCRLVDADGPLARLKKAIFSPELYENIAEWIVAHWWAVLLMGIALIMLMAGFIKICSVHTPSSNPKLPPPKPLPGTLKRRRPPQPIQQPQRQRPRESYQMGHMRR
GRIN3A LBD mod: NR3A (human) ligand-binding domain modulation | AID 1259313 | NR3A LBD differential scanning fluorimetry, Tm shift; 0% = protein alone, 100% = glycine-bound protein | 340,000 compounds, 2.5% hits | Tm shift relative to glycine control, % at 25 µM;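 active means melting temperature shift of at least 10% of the positive control shift, at one fixed dose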
ADAM10 counter: counter-screen for ADAM17 exosite inhibitors: inhibitors of human ADAM10. 2,900 compounds, 47% hits. AID 743256. inhibition, % at 6.95 µM. recombinant ADAM10, EDANS/DABCYL FRET peptide cleavage, 3 h. shares compounds with ADAM17 inh;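 active means mean inhibition over the triplicate runs exceeds the activity threshold set in the earlier primary screen, cut at about 20% in these data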;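 further: 0% = DMSO wells and 100% = marimastat wells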
ADAM17 confirm: human ADAM17 inhibition, confirmation; shares compounds with ADAM17 inh; recombinant ADAM17, EDANS/DABCYL QFRET peptide cleavage; 2,900 compounds, 65% hits; inhibition, % at 6.95 µM;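 active means mean inhibition across replicates above the hit cutoff set in the primary screen, cut at about 8.5% in these data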;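 further: 0% = DMSO wells and 100% = marimastat wells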
An asterisk follows results filed as active; x = no result shown.

SMILES	MPTP inh	ADAM17 inh	SKN-1 block	MT1-MMP act inh	ADAM10 inh	GRIN3A LBD mod	ADAM10 counter	ADAM17 confirm
CC(C(=O)NC1CCCC1)N1CCN(S(=O)(=O)c2ccc(C(C)(C)C)cc2)CC1 (configuration not stated)	1	-8	8	3	-12	0	x	x
O=C(c1ccc2c(c1)N(Cc1cccc(Cl)c1)C(=O)c1ccccc1S2(=O)=O)N1CCN(c2ccccn2)CC1	2	8	8	0	18	-1	x	x
COc1ccc([C@H]2/C=C\CN(C(=O)c3ccc(C)cc3)[C@@H](C)C(=O)N2Cc2ccc(F)cc2)cc1	2	2	0	-6	15	8	x	x
COc1ccc(Cl)c(-c2cc(C(=O)NCc3ccc(C(F)(F)F)cc3)[nH]n2)c1	10	7	2	5	8	x	x	x
CCOC(=O)NCc1ccc(S(=O)(=O)Nc2ccc(C)cc2)cc1	-2	11*	12	6	14	-3	5	4
O=C(Nc1ccc(N2CCCC2)cc1)c1cccc(F)c1	0	18*	35	-3	8	-3	-3	4
COc1ccc(C2c3[nH]c4ccccc4c3C[C@H]3C(=O)N(C4CCN(Cc5ccccc5)CC4)CC(=O)N23)c(OC)c1 (some centres not stated)	0	5	-5	-2	16	3	x	x
COC(=O)c1ccc(COc2ccccc2/C=N/NC(=O)c2cccnc2)cc1	-1	8.7*	-5	1	5	-2	16	7
Cc1ccc(C)c(N2N=C(C(=O)Nc3cccc(S(=O)(=O)N4CCCCC4)c3)CCC2=O)c1	0	13*	4	-1	12	0	9	6
O=S(=O)(NCCc1ccc(F)cc1)c1cc(C(F)(F)F)ccc1Br	1	9.9*	4	4	19	-7	22*	11*
CCSc1ccc([C@@H]2[C@H]3C(=O)N(C)C(=O)[C@H]3[C@]3(C(=O)OC)CCCCN23)cc1OC	1	11*	-3	-2	3	-1	26*	13*
O=c1/c(=C/c2ccccn2)sc2nc3ccccc3n12	-2	-5	9	-4	6	2	x	x
CSCCC(NS(=O)(=O)c1cccc(C(F)(F)F)c1)C(=O)N(C)CCOc1ccc(Cl)cc1 (configuration not stated)	-1	11*	10	-4	17	-4	41*	21*
CS(=O)(=O)c1ccc2nc(NC(=O)Nc3ccccc3F)sc2c1	1	-2	2	2	2	3	x	x
CCOc1ccccc1C1c2[nH]c3ccccc3c2C[C@H]2C(=O)N(C3CCN(Cc4ccccc4)CC3)CC(=O)N12 (some centres not stated)	0	9.7*	3	-4	19	-2	27*	14*
CCOc1ccc(Cl)cc1-c1cc(C(=O)Nc2ccc(OC)cc2OC)[nH]n1	3	-1	20	-4	-3	x	x	x
CC1CCN(C2(O)C(=O)Nc3ccc([N+](=O)[O-])cc32)CC1 (configuration not stated)	1	11*	-11	-2	17	0	12	8
COc1ccc(NS(=O)(=O)c2cc(NC(=O)CCSc3ccccc3)ccc2OC)cc1	5	10*	-3	-1	14	-1	42*	22*
Cc1ccc(-c2csc(Nc3ccccn3)n2)cc1	0	9.0*	26	-2	8	-3	27*	16*
O=c1[nH]c2cc([N+](=O)[O-])ccc2c2ccccc12	0	-2	1	-2	-13	-1	x	x
CC1(Cc2ccc(OC(F)(F)F)cc2)C(=O)Nc2c(Cl)ccc(Cl)c21 (configuration not stated)	1	9.7*	6	-10	16	x	31*	15*
COc1ccccc1NS(=O)(=O)c1ccc(Cl)c(NC(=S)NC(=O)C2CCCC2)c1	12	9.9*	5	2	13	1	38*	17*
CCCC[C@@H]1CNCCN1CCc1cc(C(F)(F)F)cc(C(F)(F)F)c1	1	9.0*	10	-1	4	-1	0	0
CCC(CO)Nc1cccc2c1S(=O)(=O)N(Cc1cn(Cc3ccc(C(F)(F)F)cc3)nn1)Cc1ccccc1O2 (configuration not stated)	x	-1	x	x	-51	x	x	x
Cc1ccc(C(C(=O)NCc2ccccc2)N(Cc2cccs2)C(=O)c2ccc3c(c2)OCCO3)cc1 (configuration not stated)	5	10*	2	-31	15	0	14	11*
SMILES	MPTP inh	ADAM17 inh	SKN-1 block	MT1-MMP act inh	ADAM10 inh	GRIN3A LBD mod	ADAM10 counter	ADAM17 confirm
COC(CNC(=O)c1cc(C(=O)c2c(-c3c(Cl)cccc3Cl)noc2C)c[nH]1)OC	-3	1	15	-3	12	3	x	x
Cc1cccc(-n2c(Cc3ccccc3)nnc2SCC(=O)N2CCOCC2)c1	0	12*	-24	-2	15	1	-2	3
O=C(COc1cccc2cccnc12)N/N=C/c1ccccc1O	1	-12	-8	3	-17	0	x	x
COc1ccc(C(=O)C2(C(=O)NCc3ccccc3)CC(c3ccccc3C(F)(F)F)=NO2)cc1 (configuration not stated)	x	9.1*	x	x	12	x	22*	15*
CC(=O)Nc1ccc(S(=O)(=O)NCCSCc2cccc(Cl)c2)cc1	4	8.9*	1	5	15	-9	6	5
C=CCC[C@H](Cc1ccc(F)cc1)C(=O)OC[C@@H](NC(=O)[C@@H](CC=C)CC(=O)N(CCO)Cc1ccccc1)C(C)(C)C	-2	12*	-8	-14	19	-6	38*	19*
CN(C(=O)CCN1CCCO1)C1CCCN(Cc2ccccc2F)C1 (configuration not stated)	0	9.0*	12	-1	-2	0	15	7
CCN(CC)C(=O)CCS(=O)(=O)c1cccc2nonc12	-1	-2	3	4	-10	0	x	x
Cc1cccc(-c2nc(-c3ccncc3)no2)c1	1	-2	31	0	2	0	x	x
COCCN1C(=O)[C@H]2C[C@@]13O[C@H](C1CCCCC1)N=C3CC1c3ccccc3C[C@@]12C (some centres not stated)	x	-6	x	x	-13	x	x	x
CC1(C)CC(=O)C(C2C3=C(CC(C)(C)CC3=O)OC3=C2C(=O)CC(C)(C)C3)=C(O)C1	3	-2	1	2	3	6	x	x
CCN(CC)S(=O)(=O)c1cccc(C(=O)N[C@H](C(=O)OCC(=O)Nc2ccccc2)C(C)C)c1	-6	11*	-9	1	-4	-9	5	4
